Screens (PubChem)
KCC2 mod: KCC2 cotransporter modulators, thallium flux, primary screen, cell-based, HEK293 KCC2, FluoZin-2 fluorescence, MLSMR; AID 1456, 2008; KCC2 cells, thallium flux FluoZin-2 fluorescence; hit rate 2.2% among 190,000; Solute carrier family 12 member 5 (Homo sapiens), Q9H2X9; B-score of Tl+ flux slope (higher = more flux/activation; lower = inhibition) at 10 µM;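 active means thallium flux slope and its plate-corrected score both differing from the plate sample mean at a set confidence after two filtering rounds, in either direction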;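 further: slope of fluorescence scaled to starting intensity during 10 to 20 s after thallium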
KCNQ1 act: potentiators or activators of KCNQ1 channel, primary screen, cell-based, thallium flux, high-throughput; Potassium voltage-gated channel subfamily KQT member 1 (Homo sapiens), P51787; CHO-K1 KCNQ1, thallium flux FluxOR fluorescence; active compounds read high; B-score at 10 µM; AID 2648, 2010; hit rate 0.35% among 310,000;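 active means fluorescence ratio B-score, a plate-corrected score, at least three library SD, with initial intensity B-score within 5 SD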
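System: Stable KCNQ1 CHO-K1 line | Incubation: 90 min dye loading and 20 min compound exposure, both at room temperature | Measure: Ratio B score | Medium: Assay buffer for compound exposure, DMSO matched across wells | Compound dosing: Single-concentration screen | Probe or stimulus: K+/Tl+ depolarizing stimulus | Measured by: Kinetic FluxOR fluorescence, 10 s baseline plus 110 s post-stimulus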
KCNK9 inh: KCNK9 potassium channel inhibitors, primary screen, HEK293 cells, thallium flux; FluxOR thallium flux fluorescence; active compounds read low; AID 488922, 2010; Potassium channel subfamily K member 9 (Homo sapiens), Q9NPC2; hit rate 1.2% among 310,000; B-score at 10 µM;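 active means ratio B-score over 3 SD below the library mean, with starting fluorescence within 5 SD of its mean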;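 further: negative B-score means less thallium flux so channel inhibition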
hERG protect: hERG rescue from dofetilide block, primary screen, cell-based, CHO-hERG, FluxOR thallium flux, dofetilide IC70 | Voltage-gated inwardly rectifying potassium channel KCNH2 (Homo sapiens), Q12809 | dofetilide IC70 present | activation (rescue from dofetilide block), less the hit threshold, % at 10 µM | hit rate 0.51% among 310,000 | AID 1511, 2009;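 active means activation above the mean of controls blocked by dofetilide plus 5 SD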;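 further: thallium influx through hERG after potassium depolarization seen as dye fluorescence rise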
KCNQ1 inh: inhibitors of human KCNQ1 channel, primary screen, cell-based, thallium flux, high-throughput; Potassium voltage-gated channel subfamily KQT member 1 (Homo sapiens), P51787; CHO-K1 KCNQ1, FluxOR thallium flux fluorescence; active compounds read high; B-score at 10 µM; hit rate 1.3% among 310,000;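 active means compounds whose thallium flux B-score, printed positive for inhibition, exceeds three library SD while starting fluorescence stays within three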;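 further: channel opened by potassium depolarization with thallium stimulus after 20 min compound exposure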
KCNK3 block: human KCNK3 channel inhibitors, primary screen, CHO cells, FluxOR thallium flux, B-score. B-score at 10 µM. FluxOR fluorescence; active compounds read low. hit rate 0.84% among 340,000. Potassium channel subfamily K member 3 (Homo sapiens), O14649;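 active means B-score under library mean minus 4 SD, starting fluorescence ratio at most library mean plus 5 SD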;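 further: more negative B-score means stronger inhibition of thallium flux through KCNK3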
KCNQ1 block val: KCNQ1 potassium channel inhibitors, confirmation, cell-based, Tl flux, duplicate | shares compounds with KCNQ1 inh | KCNQ1 cell line, FluxOR thallium flux fluorescence | inhibition, % at 10 µM | hit rate 93% among 1,600 | AID 588353, 2011;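 active means primary screen active, with duplicate mean exceeding buffer control mean plus 3 SD of buffer wells, cut at about 28% in these data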;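 further: 0% = buffer control ratio and 100% = XE991 inhibitor control ratio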
CHO KCNQ1 ctr: thallium flux effects in parental CHO cells, counter-screen for KCNQ1 inhibitor project, cell-based, Tl flux. parental CHO-K1, FluxOR thallium flux fluorescence ratio; active compounds read low; zero means no signal rise above baseline. AID 588366, 2011. hit rate 21% among 1,600. fluorescence ratio (Tl flux) at 10 µM. shares compounds with KCNQ1 inh;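 active means mean of duplicate thallium-flux fluorescence ratios in parental host cells more than 5 SD below the buffer control mean, cut at about 0.38 in these data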;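 further: ratio is peak minus minimum fluorescence divided by baseline fluorescence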
KCNQ1 APC inh: KCNQ1 channel inhibitors, confirmation, orthogonal assay, cell-based, automated electrophysiology; shares compounds with KCNQ1 inh; KCNQ1-CHO cells, automated patch clamp current; calls only at 10 µM; hit rate 20% among 490; AID 624120, 2012;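 active means KCNQ1 current drop exceeding 3 SD of negative control wells, seen in both duplicate runs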;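 further: steady state current during a 2 s step from -80 to +40 mV; negative values mean current inhibition and positive values mean potentiation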
KCNQ2 inh: KCNQ2 channel inhibition, selectivity assay for KCNQ1 inhibitor project, cell-based; KCNQ2 cells, FluxOR thallium flux fluorescence; hit rate 71% among 1,600; shares compounds with KCNQ1 inh; inhibition, % at 10 µM; AID 651746, 2012;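 active means mean percent inhibition of the KCNQ2 thallium signal more than 5 SD above the buffer-only control wells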;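 further: KCNQ2 expressed in CHO cells; 0% = buffer control wells and 100% = XE-991 inhibitor control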
KCNQ1-KCNE1 inh: KCNQ1/KCNE1 channel inhibition, selectivity assay for KCNQ1 inhibitor project, CHO-K1 cells, thallium flux, FluxOR; shares compounds with KCNQ1 inh; FluxOR thallium flux fluorescence; inhibition, % at 10 µM; hit rate 77% among 1,600;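 active means mean percent inhibition of duplicate wells above the buffer-only control mean plus 3 SD of those controls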;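 further: 0% = buffer only wells and 100% = XE-991 inhibitor control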
Target sequence (P51787 whole entry, looked up): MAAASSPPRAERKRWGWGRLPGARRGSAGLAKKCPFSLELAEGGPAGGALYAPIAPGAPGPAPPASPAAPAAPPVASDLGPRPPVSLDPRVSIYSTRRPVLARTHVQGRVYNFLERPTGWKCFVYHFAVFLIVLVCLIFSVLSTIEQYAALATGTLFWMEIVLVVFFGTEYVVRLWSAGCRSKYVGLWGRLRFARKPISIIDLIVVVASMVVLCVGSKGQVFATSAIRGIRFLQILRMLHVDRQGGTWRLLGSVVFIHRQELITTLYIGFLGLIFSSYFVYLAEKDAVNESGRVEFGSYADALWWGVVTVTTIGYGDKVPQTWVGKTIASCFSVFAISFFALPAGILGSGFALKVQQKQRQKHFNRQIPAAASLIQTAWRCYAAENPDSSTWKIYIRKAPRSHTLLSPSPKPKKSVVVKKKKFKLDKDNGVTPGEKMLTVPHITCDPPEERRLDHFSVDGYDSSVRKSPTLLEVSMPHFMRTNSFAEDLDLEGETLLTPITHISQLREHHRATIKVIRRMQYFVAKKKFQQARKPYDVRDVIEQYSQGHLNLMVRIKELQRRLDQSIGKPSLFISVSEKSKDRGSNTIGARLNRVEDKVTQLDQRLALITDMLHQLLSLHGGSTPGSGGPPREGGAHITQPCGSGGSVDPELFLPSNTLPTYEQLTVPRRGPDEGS
Active calls of the source: *; i = inactive; nt = no result given. In the library only some 4.1% were active in any assay of this set; here they are far more common.

SMILES | KCC2 mod | KCNQ1 act | KCNK9 inh | hERG protect | KCNQ1 inh | KCNK3 block | KCNQ1 block val | CHO KCNQ1 ctr | KCNQ2 inh | KCNQ1-KCNE1 inh | others
S=C(NCc1ccccc1)Nc1ccc(Oc2ccccc2)cc1 | nt | i | i | -4 | 7* | i | 94* | 0.43 | 74%* | 49%* | KCNQ1 APC inh=i
c1coc(CNc2nc(N3CCCCC3)nc3ccccc23)c1 | -0.47 | i | i | -16 | 9* | i | 60* | 0.38* | 72%* | 62%*
CCOC(=O)c1c(NC(=O)c2ccccc2C)sc2c1CC(C)(C)OC2 | -3.7 | i | i | -10 | 7* | i | 86* | 0.44 | 92%* | 150%*
O=C(OCCOc1cccc(Cl)c1)c1ccc(F)c(S(=O)(=O)N2CCOCC2)c1 | nt | nt | nt | nt | nt | i | nt | nt | nt | nt
O=C(CSC1=NS(=O)(=O)c2ccccc21)Nc1ccccc1 | -1.2 | i | i | -24 | 7* | i | 78* | 0.4 | 85%* | 122%*
COc1ccc(CCNC(=O)CCNC(=O)N2CC(=O)Nc3ccccc32)cc1OC | nt | i | i | -6 | i | i | nt | nt | nt | nt
Cc1ccc2[nH]c3c(NCc4ccco4)ncnc3c2c1 | -1.2 | i | i | -20 | 9* | i | 102* | 0.45 | 70%* | 39%* | KCNQ1 APC inh=i
c1coc(CNc2ncnc3sc4c(c23)CCCCC4)c1 | -0.77 | i | i | -21 | i | i | nt | nt | nt | nt
CN(C(=O)COc1ccc(S(=O)(=O)N2CCOCC2)cc1[N+](=O)[O-])C1CCS(=O)(=O)C1 (stereo not drawn) | -0.0047 | i | i | -16 | i | i | nt | nt | nt | nt
CCOc1ccc(Nc2nc(NCC3CCCO3)c3ccccc3n2)cc1 (stereo not drawn) | nt | i | i | -30 | 11* | i | 134* | 0.39 | 81%* | 132%* | KCNQ1 APC inh=i
Cc1ccccc1S(=O)(=O)Nc1nc2ccccc2nc1N1CCc2ccccc2C1 | 1.6 | i | i | -18 | 7* | i | 84* | 0.39 | 92%* | 122%*
O=C(CN1CCN(c2ccc(Cl)cc2)CC1)Nc1cccc(F)c1 | -0.87 | i | i | -8 | i | i | nt | nt | nt | nt
N#Cc1ccc(OCC(=O)NCCN2CCOCC2)cc1 | nt | nt | nt | nt | nt | i | nt | nt | nt | nt
N#C/C(=C/c1ccccc1OCc1ccc(F)cc1)c1ccc(C(=O)O)cc1 | nt | i | i | -10 | i | i | nt | nt | nt | nt
Cc1onc(-c2ccccc2)c1C(=O)Nc1nc(-c2ccc(F)c(F)c2)cs1 | 1.1 | i | i | -8 | 7* | i | 104* | 0.52 | 109%* | 120%* | KCNQ1 APC inh=i
Cc1ccc(NC(=S)NC2CCCCC2)cc1S(=O)(=O)N(C)C | 0.0077 | i | i | -19 | 7* | i | 132* | 0.52 | 107%* | i | KCNQ1 APC inh=i
O=C(N/C=C/c1ccccc1)Nc1ccc(Cl)cc1 | -1.1 | i | i | -5 | 7* | i | 62* | 0.48 | 64%* | i
COc1ccccc1N1CCN(CC(O)COc2ccc(C)cc2C)CC1 (stereo not drawn) | nt | i | i | -6 | i | i | nt | nt | nt | nt
CC(C)c1ccc(N)c(S(=O)(=O)O)c1 | 0.69 | i | i | -4 | i | i | nt | nt | nt | nt
C=C(C)COc1ccc(-c2ncnc(C(F)(F)F)c2-c2ccccc2)c(O)c1 | nt | i | i | -1 | i | i | nt | nt | nt | nt
S=C(NCCN(C1CCCCC1)C1CCCC1)Nc1cccc(Cl)c1 | nt | i | i | -13 | 6* | i | 80* | 0.43 | 92%* | i
CC(C)Cn1c(N)c(C(=O)COC(=O)c2cc(-c3ccccc3)nc3ccccc23)c(=O)n(C)c1=O | 0.81 | i | i | -10 | 7* | i | 106* | 0.44 | 120%* | 156%* | KCNQ1 APC inh=i
Cc1ccc(S(=O)(=O)N2CCOCC2)cc1NC(=O)CSc1nnc2cc(C)c3ccccc3n12 | -3.6 | i | i | -14 | i | i | nt | nt | nt | nt
CCOC(=O)Nc1nnc(-c2ccccc2OC)s1 | 0.16 | i | i | -4 | i | i | nt | nt | nt | nt
COc1ccc2c(c1)c(CC(=O)Nc1ccccc1OC)c(C)n2C(=O)c1ccc(Cl)cc1 | 0.33 | i | i | -7 | 7* | i | 43* | 0.39 | 91%* | 48%*
SMILES | KCC2 mod | KCNQ1 act | KCNK9 inh | hERG protect | KCNQ1 inh | KCNK3 block | KCNQ1 block val | CHO KCNQ1 ctr | KCNQ2 inh | KCNQ1-KCNE1 inh | others
CC1CN(c2nc3ccccc3nc2SCC(=O)Nc2cccc(C(F)(F)F)c2)CC(C)O1 (stereo not drawn) | nt | i | i | -5 | 10* | -15* | 120* | 0.4 | 126%* | 171%* | KCNQ1 APC inh=i
CCc1nc(N2CCN(C(=O)c3ccccc3)CC2)c2c3c(sc2n1)CCCC3 | -0.9 | i | i | -16 | i | i | nt | nt | nt | nt
COc1ccc(-c2cc(C(=O)N3CCN(c4ccccc4F)CC3)c3ccccc3n2)c(OC)c1 | nt | i | i | -19 | 7* | i | 110* | 0.39 | i | 176%* | KCNQ1 APC inh=i
CN1CCc2nc(NC(=O)COc3ccc(C#N)cc3)sc2C1 | -0.14 | i | i | -9 | i | i | nt | nt | nt | nt
CCCCOc1ccc(CSCCN)cc1Cl | 0.45 | i | i | -14 | 6* | i | 68* | 0.44 | i | 103%*
CCOC(=O)COc1c(Cl)cc(C2NC(=S)NC(c3ccccc3)=C2C(C)=O)cc1OC (stereo not drawn) | -1.9 | i | i | -10 | i | i | nt | nt | nt | nt
